Source: ChEMBL document CHEMBL4823321, “Improving the Adjuvanticity of Small Molecule Immune Potentiators Using Covalently Linked NF-κB Modulators” (ACS Med Chem Lett, 2021)
Activity calls are given as the source filed them. The calls are words filed in the database; no cut-off is given here.

How the values were obtained:
BMDC = assay: Modulator activity at NF-kappaB in C57BL/6 mouse BMDC cells assessed as increase in cell surface CD40 expression at 200 nM measured after 8 hrs by FACS analysis; format: cell-based; settings: filed as modulator
Summary of the method: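 Murine bone-marrow-derived dendritic cells incubated 8 h with compounds at 200 nM; cells stained for surface CD40 and quantified by flow cytometry.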

[1] = target: TLR7 and TLR8 (Mus musculus) (UniProt P58681+P58682); assay: Agonist activity at TLR7/8 in mouse RAW-blue cells assessed as immune activation by measuring induction of NFkappaB activation at 500 nM measured after 24 hrs by quanti-blue SEAP reporter gene-based assay; format: cell-based; settings: filed as agonist
Summary of the method: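 RAW-Blue macrophages exposed to compounds at 500 nM for 24 h at 37 °C; NF-κB-driven reporter read-out; triplicate samples; one-way ANOVA against TLR7/8 SMIP.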

[2] = Toxicity in C57BL/6 mouse BMDC cells assessed as induction of inflammation by measuring increase in IL-6 secretion at 200 nM measured after 8 hrs by ELISA; format: cell-based; settings: 0.2 µM
Summary of the method: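 Murine bone-marrow-derived dendritic cells incubated 8 h with compounds at 200 nM; secreted IL-6 quantified by ELISA; triplicate; one-way ANOVA versus TLR7/8 SMIP.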

RAW264.7 [3] = assay: Antioxidant activity in mouse RAW264.7 cells assessed as reduction in intracellular ROS level measured after 16 hrs by CM-H2DCFDA based flow cytometry analysis relative to TLR7/8 SMIP; format: functional
Summary of the method: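 RAW macrophages incubated with compounds for 16 h, then loaded with CM-H2DCFDA; intracellular ROS fluorescence quantified by flow cytometry.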

RAW264.7 [4] = assay: Inhibition of NO production in mouse RAW264.7 cells at 500 nM incubated for 16 hrs by Griess reagent based analysis; format: functional, cell-based
Summary of the method: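 Nitrite measured with Griess reagent in supernatants of RAW macrophages incubated 16 h with 500 nM compounds; triplicate; one-way ANOVA versus TLR7/8 SMIP.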

RAW264.7 [5] = assay: Inhibition of COX-2 expression in mouse RAW264.7 cells at 500 nM incubated for 16 hrs by western blot analysis; format: functional, cell-based
Summary of the method: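 After 16 h with 500 nM compounds, RAW macrophages were lysed; proteins separated by SDS-PAGE, transferred to membrane and probed with anti-COX-2 antibody; triplicate.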

RAW264.7 [6] = assay: Inhibition of iNOS expression in mouse RAW264.7 cells at 500 nM incubated for 16 hrs by western blot analysis; format: functional, cell-based
[7] = Systemic toxicity in C57BL/6 mouse assessed as increase in serum TNF-alpha level administered intramuscularly in presence of ovalbumin measured after 1 hr; settings: in vivo, im
Summary of the method: (§1)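 Mice vaccinated with ovalbumin admixed with adjuvant in PBS, i.m.; serum collected 1 h after injection for IL-6 and TNF-α; one-way ANOVA versus PBS control.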

Mus musculus [8] = assay: Induction of T-cell immunity in C57BL/6 mouse splenocytes assessed as increase in CD3+CD8+ tetramer administered intramuscularly on day 1 and as booster dose on day 14 in presence of ovalbumin and SINFEKL MHC specific tetramer measured on day 28 by flow cytometric analysis; format: functional, cell-based; settings: time 28.0 day
Splenocyte = assay: Induction of innate immunity in C57BL/6 mouse naive splenocyte assessed as increase in cell proliferation at 3 uM measured after 48 hrs by MTT assay; format: functional, tissue-based
Summary of the method: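 Naive splenocytes incubated 48 h with compounds to assess proliferation.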

[9] = Systemic toxicity in CT26 cells xenografted BALB/c mouse tumor model assessed as increase in serum TNF-alpha level at 20 nmol, IT and measured after 2 hrs; format: cell-based; settings: in vivo, other
Summary of the method: (§2)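 Subcutaneous CT-26 tumors established for 11 days, then compounds given by peritumoral injection; serum collected 2 h later for TNF-α and IL-6.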

[10] = Systemic toxicity in CT26 cells xenografted BALB/c mouse tumor model assessed as increase in serum IL-6 level at 20 nmol, IT and measured after 2 hrs; format: cell-based; settings: in vivo, other; summary of the method: as §2
[11] = Systemic toxicity in CT26 cells xenografted BALB/c mouse tumor model assessed as reduction in white blood count in peripheral blood at 20 nmol, IT and measured after 24 hrs by hematological analysis; format: cell-based; settings: in vivo, other
Summary of the method: (§3)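 Subcutaneous CT-26 tumors established for 11 days, then compounds given peritumorally; peripheral blood collected 24 h later for hematological analysis of white blood cell and lymphocyte counts.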

[12] = Systemic toxicity in C57BL/6 mouse assessed as increase in serum IL-6 level administered intramuscularly in presence of ovalbumin measured after 1 hr; settings: in vivo, im; summary of the method: as §1
[13] = Systemic toxicity in CT26 cells xenografted BALB/c mouse tumor model assessed as reduction in lymphocyte count in peripheral blood at 20 nmol, IT and measured after 24 hrs by hematological analysis; format: cell-based; settings: in vivo, other; summary of the method: as §3
Mus musculus [14] = assay: Immuno-adjuvant activity in C57BL/6 mouse assessed as increase in levels of anti-OVA Ig (A+G+M) administered intramuscularly on day 1 and as booster dose on day 14 in presence of ovalbumin and measured on day 28 by ELISA; format: functional, organism-based; settings: time 28.0 day
Summary of the method: (§4)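 Ovalbumin plus adjuvant in PBS given i.m., boosted on day 14; sera collected at sacrifice on day 28 and anti-OVA antibodies measured; one-way ANOVA versus PBS control.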

CT26 = assay: Antitumor activity against mouse CT26 cells xenografted in BALB/c mouse assessed as survival rate at 20 nmol, IT administered on day 15,19 and 23 and measured on day 35; format: functional
Summary of the method: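 Subcutaneous CT-26 colon carcinoma in mice. Once tumors were established at day 11, […], compounds were given by peritumoral injection, then three more injections every 4 days. Tumor size was measured every alternate day. Animals were euthanized when a tumor reached 20 mm in any linear dimension. Kaplan–Meier survival was followed until day 35.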

Mus musculus [15] = assay: Immuno-adjuvant activity in C57BL/6 mouse assessed as increase in levels of anti-OVA IgG administered intramuscularly on day 1 and as booster dose on day 14 in presence of ovalbumin and measured on day 28 by ELISA; format: functional, organism-based; settings: time 28.0 day; summary of the method: as §4
Mus musculus [16] = assay: Immuno-adjuvant activity in C57BL/6 mouse assessed as increase in levels of anti-OVA IgA administered intramuscularly on day 1 and as booster dose on day 14 in presence of ovalbumin and measured on day 28 by ELISA; format: functional, organism-based; settings: time 28.0 day

Chain of TLR7 and TLR8 (Mus musculus) (P58681 whole entry, looked up): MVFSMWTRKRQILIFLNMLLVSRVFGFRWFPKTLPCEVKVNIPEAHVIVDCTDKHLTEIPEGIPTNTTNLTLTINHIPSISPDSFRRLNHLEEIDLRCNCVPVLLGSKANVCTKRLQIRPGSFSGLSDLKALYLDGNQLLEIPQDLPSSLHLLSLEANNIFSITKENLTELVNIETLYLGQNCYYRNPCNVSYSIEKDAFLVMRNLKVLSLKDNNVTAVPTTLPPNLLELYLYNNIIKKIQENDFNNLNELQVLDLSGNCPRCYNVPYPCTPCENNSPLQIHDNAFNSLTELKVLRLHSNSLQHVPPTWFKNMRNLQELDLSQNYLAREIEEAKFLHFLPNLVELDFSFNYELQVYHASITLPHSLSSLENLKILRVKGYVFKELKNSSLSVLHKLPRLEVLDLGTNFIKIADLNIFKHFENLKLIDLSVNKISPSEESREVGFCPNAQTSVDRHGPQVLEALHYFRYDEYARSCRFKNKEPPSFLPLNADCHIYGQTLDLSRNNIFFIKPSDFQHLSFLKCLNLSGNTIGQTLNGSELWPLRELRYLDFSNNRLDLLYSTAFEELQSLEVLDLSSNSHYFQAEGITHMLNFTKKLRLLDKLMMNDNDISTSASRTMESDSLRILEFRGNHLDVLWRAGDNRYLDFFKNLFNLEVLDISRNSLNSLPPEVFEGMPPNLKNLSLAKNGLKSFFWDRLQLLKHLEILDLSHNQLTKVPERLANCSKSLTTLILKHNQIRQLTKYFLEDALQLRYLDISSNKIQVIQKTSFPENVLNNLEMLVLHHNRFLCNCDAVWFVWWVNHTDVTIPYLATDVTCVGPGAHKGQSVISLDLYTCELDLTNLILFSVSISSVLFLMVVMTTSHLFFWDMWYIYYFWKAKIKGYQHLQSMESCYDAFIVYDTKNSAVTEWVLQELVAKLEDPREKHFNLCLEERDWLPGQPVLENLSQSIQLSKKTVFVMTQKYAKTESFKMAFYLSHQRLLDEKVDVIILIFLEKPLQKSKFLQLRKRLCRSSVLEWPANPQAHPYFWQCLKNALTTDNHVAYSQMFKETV
Chain of TLR7 and TLR8 (Mus musculus) (P58682 whole entry, looked up): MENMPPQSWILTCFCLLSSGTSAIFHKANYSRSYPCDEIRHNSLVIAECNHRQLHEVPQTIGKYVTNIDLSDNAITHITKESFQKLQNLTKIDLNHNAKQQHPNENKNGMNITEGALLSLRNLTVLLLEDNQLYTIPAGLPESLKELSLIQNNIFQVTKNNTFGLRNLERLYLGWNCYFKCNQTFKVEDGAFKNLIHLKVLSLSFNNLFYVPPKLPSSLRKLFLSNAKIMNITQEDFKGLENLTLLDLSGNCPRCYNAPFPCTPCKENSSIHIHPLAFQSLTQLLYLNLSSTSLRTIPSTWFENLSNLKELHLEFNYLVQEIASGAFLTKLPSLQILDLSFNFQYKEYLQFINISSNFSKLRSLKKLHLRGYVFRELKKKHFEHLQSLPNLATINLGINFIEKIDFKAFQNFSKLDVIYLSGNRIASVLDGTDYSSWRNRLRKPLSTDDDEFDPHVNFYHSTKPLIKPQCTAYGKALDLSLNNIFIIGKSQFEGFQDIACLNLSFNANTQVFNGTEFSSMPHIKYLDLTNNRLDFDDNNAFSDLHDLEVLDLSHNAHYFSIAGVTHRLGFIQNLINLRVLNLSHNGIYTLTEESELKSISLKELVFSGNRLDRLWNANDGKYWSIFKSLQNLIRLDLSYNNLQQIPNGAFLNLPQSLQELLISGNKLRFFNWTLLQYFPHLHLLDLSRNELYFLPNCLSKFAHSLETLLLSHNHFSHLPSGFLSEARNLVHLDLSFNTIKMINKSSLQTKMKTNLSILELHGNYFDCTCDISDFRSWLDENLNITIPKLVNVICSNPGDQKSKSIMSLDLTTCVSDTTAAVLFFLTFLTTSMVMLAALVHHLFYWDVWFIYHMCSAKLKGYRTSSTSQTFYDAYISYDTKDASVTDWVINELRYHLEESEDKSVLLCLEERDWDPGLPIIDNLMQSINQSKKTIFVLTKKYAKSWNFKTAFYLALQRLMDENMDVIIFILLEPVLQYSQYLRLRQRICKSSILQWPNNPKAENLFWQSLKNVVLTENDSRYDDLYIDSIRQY

Row | Activity [1] | Compound | Activity (BMDC) | Activity [2] | inhibition (INH) (RAW264.7 [3]) [%] | inhibition (RAW264.7 [4]) | inhibition (RAW264.7 [5]) | inhibition (RAW264.7 [6]) | Activity [7] | Activity (Mus musculus [8]) | Activity (Splenocyte) | Activity [9] | Activity [10] | Activity [11] | Activity [12] | Activity [13] | Activity (Mus musculus [14]) | Activity (CT26; time 35.0 day) | Activity (Mus musculus [15]) | Activity (Mus musculus [16]) | Survival (CT26; time 35 day) [%]
1 | Active | CCCCc1nc2c(N)nc3ccccc3c2n1Cc1ccc(CNC(=O)c2cccc(-c3cccc(O)c3)c2)cc1 | Active | Non-Toxic | 50 | Active | inactive | Active | Non-Toxic | inactive | Active | Non-Toxic | Non-Toxic | Non-Toxic | Non-Toxic | Non-Toxic |  |  |  |  | 
2 | Active | CCCCc1nc2c(N)nc3ccccc3c2n1Cc1ccc(CNC(=O)c2cc(-c3ccc(O)cc3)ccc2O)cc1 | Active | Toxic | 50 | Active | inactive | Active |  |  | Active |  | Non-Toxic |  |  | Non-Toxic |  |  |  |  | 
3 | Active | CCCCc1nc2c(N)nc3ccccc3c2n1Cc1ccccc1 | Active | Toxic |  |  |  |  |  |  | Active | Toxic | Toxic | Toxic |  | Toxic |  |  |  |  | 
4 | Active | CCCCc1nc2c(N)nc3ccccc3c2n1Cc1ccc(CNC(=O)c2ccc(-c3cccc(O)c3)cc2O)cc1 | Active | Toxic | 50 | Active | inactive | Active |  |  | Active | Non-Toxic | Non-Toxic | Non-Toxic |  | Non-Toxic |  |  |  |  | 
5 | Active | CCCCc1nc2c(N)nc3ccccc3c2n1Cc1ccc(CNC(=O)NCCc2ccc(O)c(O)c2)cc1 | Active | Non-Toxic | 50 | Active | inactive | Active | Non-Toxic | inactive | Active | Non-Toxic | Non-Toxic | Non-Toxic | Non-Toxic | Non-Toxic | Active |  | Active |  | 

Further lines, the compound ahead of its results:

Row | Compound | Activity [1] | Activity (BMDC) | Activity [2] | inhibition (INH) (RAW264.7 [3]) [%] | inhibition (RAW264.7 [4]) | inhibition (RAW264.7 [5]) | inhibition (RAW264.7 [6]) | Activity [7] | Activity (Mus musculus [8]) | Activity (Splenocyte) | Activity [9] | Activity [10] | Activity [11] | Activity [12] | Activity [13] | Activity (Mus musculus [14]) | Activity (CT26; time 35.0 day) | Activity (Mus musculus [15]) | Activity (Mus musculus [16]) | Survival (CT26; time 35 day) [%]
6 | CCOCc1nc2c(N)nc3ccccc3c2n1CC(C)(C)O [RESIQUIMOD] |  |  |  |  |  |  |  |  |  |  | Toxic | Toxic | Toxic |  | Toxic |  |  |  |  | 
7 | CCCCc1nc2c(N)nc3ccccc3c2n1Cc1ccc(CNC(=O)NCCCCCC(=O)NCc2ccc(O)c(OC)c2)cc1 | Active | Active | Non-Toxic | 50 | Active | inactive | Active | Non-Toxic | inactive | Active | Non-Toxic | Non-Toxic | Non-Toxic | Non-Toxic | Non-Toxic | Active | Active | Active | Active | 
8 | CCCCc1nc2c(N)nc3ccccc3c2n1Cc1ccc(CNC(=O)NCCCNC(=O)/C=C/c2ccc(O)c(OC)c2)cc1 | Active | Active | Non-Toxic | 50 | Active | inactive | Active |  |  | Active | Toxic | Toxic | Toxic |  | Toxic |  |  |  |  | 80
9 | CCCCCCCCCCCCCCCCCC(=O)NCCCCOn1c(CCCC)nc2c(N)nc3ccccc3c21 [TELRATOLIMOD] |  |  |  |  |  |  |  |  |  |  | Non-Toxic | Non-Toxic | Non-Toxic |  | Non-Toxic |  |  |  |  | 
